In ChEMBL document CHEMBL2311406, “Structure-based design of high-affinity macrocyclic peptidomimetics to block the menin-mixed lineage leukemia 1 (MLL1) protein-protein interaction” (J Med Chem, 2013) one finds IC50 and Ki data, which are given here for one compound.

One may read the IC50 as the midpoint of a concentration-inhibition curve. As usually defined, the Ki is the equilibrium dissociation constant of an inhibitor or competing ligand from its target.

This experiment addresses T1, Menin (Homo sapiens, UniProt O00255).
T1 sequence (O00255 whole entry): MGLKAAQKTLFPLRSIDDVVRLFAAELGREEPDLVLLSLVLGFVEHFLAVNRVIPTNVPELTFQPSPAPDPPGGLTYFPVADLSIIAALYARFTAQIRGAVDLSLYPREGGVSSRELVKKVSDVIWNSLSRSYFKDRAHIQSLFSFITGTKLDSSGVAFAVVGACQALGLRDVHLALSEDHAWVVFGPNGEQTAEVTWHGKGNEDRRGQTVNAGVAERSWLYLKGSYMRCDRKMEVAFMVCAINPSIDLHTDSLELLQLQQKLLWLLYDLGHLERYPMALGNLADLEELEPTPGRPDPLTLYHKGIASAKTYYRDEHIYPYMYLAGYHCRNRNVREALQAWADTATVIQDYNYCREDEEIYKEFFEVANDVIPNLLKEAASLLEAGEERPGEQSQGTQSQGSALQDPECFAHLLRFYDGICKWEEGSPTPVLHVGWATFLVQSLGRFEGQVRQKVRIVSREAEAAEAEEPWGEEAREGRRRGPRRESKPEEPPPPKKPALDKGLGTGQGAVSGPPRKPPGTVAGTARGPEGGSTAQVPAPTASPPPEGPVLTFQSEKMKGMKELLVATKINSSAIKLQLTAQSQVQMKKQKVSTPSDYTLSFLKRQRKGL
In words: Binding affinity to menin (unknown origin) after 60 mins by fluorescence polarization assay. In a few lines:
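Competitive FP with fluorescein-labeled peptide tracers. Compound in DMSO (2% final) was added to a preincubated menin/tracer complex in 100 mM potassium phosphate pH 7.5 with 100 μg/mL bovine γ-globulin and 0.02% sodium azide. Menin/tracer/detergent were 30 nM/3 nM/0.005% Triton X-100 or 3 nM/2 nM/0.02% Tween-20. Ki was derived from the fitted IC50, probe Kd and assay concentrations.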
For orientation: In fluorescence polarisation assays a small probe gives low polarisation when free and higher when bound to something large.

*1 amine or outer side, *2 acyl side, *3 side chain or, on linkers, in order; H or OH if unused. Where a SMILES comes first, the peptide text is derived from it. Bridges are numbered along the chain shown (N, C = ends). [ ]: non-standard residue; d: D form. hhhhLys = O=C([C@H](CCCCCCCCN[*:3])N[*:1])[*:2]; Cha = N[C@@H](CC1CCCCC1)C(=O)O; Ac4c = NC1(C(=O)O)CCC1

Regarding `N=C(N)NCCC[C@@H]1NC(=O)C2(CCC2)NC(=O)[C@@H]2CCCN2C(=O)[C@H](CC2CCCCC2)NC(=O)[C@@H](N)CCCCCCCCNC(=O)[C@@H]2CCCN2C1=O` (H-[hhhhLys][Cha]P[Ac4c]RP; lactam 1-C), the IC50 is 3.33 µM and the Ki worked out at 862 nM.
